We go through 14 compounds from ChEMBL document CHEMBL1157342, “Isolation of gelsedine-type indole alkaloids from Gelsemium elegans and evaluation of the cytotoxic activity of gelsemium alkaloids for A431 epidermoid carcinoma cells” (J Nat Prod, 2006).

In the assay the test system is A-431. The assay is described as follows: Cytotoxicity against human A431 cells after 48 hrs by trypan blue test. The following applies: A-431, 48 h. The format is functional, cell-based. A digest of the protocol: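 A431 human epidermoid carcinoma cells were grown at 5% CO2, 37 °C, seeded in 12-well plates at 1 × 10^5 cells/well and treated at semiconfluence (about 5 × 10^5 cells/well). DMSO stocks (100 mM) were diluted in serum-free RPMI-1640 to 10 nM–100 µM final, with DMSO below 0.1%. After 48 h, cells were counted in a Bürker-Türk chamber with trypan blue. Survival was expressed as % of untreated control. EC50 was taken from three independent experiments, mean ± SEM.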

Broadly, the EC50 is the midpoint of the concentration-response curve. `C=C[C@]12CN(C)[C@@H]3[C@H]4CO[C@H](C[C@H]41)[C@]1(C(=O)Nc4ccccc41)[C@@H]32` [GELSEMINE] displayed an EC50 of more than 100 µM. For `CCC1=N[C@H]2C[C@@]3(C(=O)N(OC)c4cc(OC)ccc43)[C@@H]3OC[C@H]2[C@H]1[C@H]3O`, the EC50 was more than 100 µM. For `C/C=C1\CN(C)[C@H]2C[C@@]3(C(=O)N(OC)c4cc(OC)ccc43)[C@H]3C[C@@H]1[C@@H]2CO3`, the EC50 is more than 100 µM. As for `CC[C@H]1N[C@H]2C[C@@]3(C(=O)N(OC)c4cc(OC)ccc43)[C@H]3C[C@@H]1[C@@H]2CO3` [GELSEMICINE], the figure is 0.75 µM; as for `CCC1=N[C@H]2C[C@@]3(C(=O)N(OC)c4ccccc43)[C@@H]3OC[C@H]2[C@H]1[C@H]3O`, more than 100 µM. The same measure for `C/C=C1\CN(C)[C@H]2C[C@@]3(C(=O)N(OC)c4ccccc43)[C@H]3C[C@@H]1[C@@H]2CO3` [HUMANTENINE]: more than 100 µM; for `CC[C@H]1N[C@H]2C[C@@]3(C(=O)N(OC)c4ccccc43)[C@H]3C[C@@H]1[C@@H]2CO3` [GELSEDINE]: 0.35 µM; for `CCC(=O)[C@]12N[C@H]3C[C@@]4(C(=O)N(OC)c5ccccc54)[C@H](OC[C@H]31)[C@@H]2O` [GELSEMOXONINE]: more than 100 µM.

As for `CCC1=N[C@H]2C[C@@]3(C(=O)N(OC)c4ccccc43)[C@@H]3OC[C@H]2[C@@]1(O)[C@H]3OC(C)=O`, the EC50 turned out to be 36 µM.

For `C=C[C@@]12CN(C)[C@H]3C[C@]14C(=Nc1ccccc14)[C@@H]1C[C@@H]2[C@@H]3CO1` [KOUMINE], the EC50 is more than 100 µM. The same measure for `C/C=C1\CN2[C@H]3Cc4c([nH]c5ccccc45)[C@@H]2C[C@@H]1C3(CO)C(=O)OC` (some centres undefined): more than 100 µM; for `CCC1=N[C@H]2C[C@@]3(C(=O)N(OC)c4ccccc43)[C@H]3C[C@@H]1[C@@H]2CO3` [GELSENICINE]: 37 µM; for `CCC1=N[C@H]2C[C@@]3(C(=O)N(OC)c4ccccc43)[C@@H]3OC[C@H]2[C@H]1[C@H]3OC(C)=O`: 0.25 µM. The same measure for `CCC1=N[C@H]2C[C@@]3(C(=O)N(OC)c4ccccc43)[C@@H]3OC[C@H]2[C@@]1(O)[C@H]3O`: 1.3 µM.
